Laboratory results: ChEMBL document CHEMBL2040727, “Substituted thiazoles VI. Synthesis and antitumor activity of new 2-acetamido- and 2 or 3-propanamido-thiazole analogs” (2012)

System: not listed separately
Assay: Growth inhibition of human NCI-ADR-RES cells at 10 uM after 48 hrs by coulter counter analysis
Assay type: functional
Details: read-out: GI
Summary of the method: (§1)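 Single-dose NCI 60-line panel screen of test compounds. Cells grown in RPMI 1640 with 10% FBS. Compounds dissolved in DMSO, then diluted in phosphate buffer saline (final DMSO below 1%). Wells run in duplicate at 6 × 10⁴ cells/ml. Controls held PBS and DMSO at matching dilutions. Incubation 48 h at 37 °C under humidified 5% CO2. Cells diluted tenfold in saline and counted by Coulter counter. Percent growth inhibition taken from mean-graph of treated-cell growth.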

Row | SMILES | inhibition of growth at 10 µM [%]
1 | Cc1csc(NC(=O)C(C)N2CCN(C)CC2)n1 (stereo unspecified) | < 10

System: HCC 2998
Assay: Growth inhibition of human HCC2998 cells at 10 uM after 48 hrs by coulter counter analysis
Assay type: functional
Details: HCC 2998, 48 h, read-out: GI
Summary of the method: as §1

Row | SMILES | inhibition of growth at 10 µM [%]
2 | Cc1csc(NC(=O)C(C)N2CCN(C)CC2)n1 (stereo unspecified) | < 10

System: MDA-MB-435
Assay: Growth inhibition of human MDA-MB-435 cells at 10 uM after 48 hrs by coulter counter analysis
Assay type: functional
Details: MDA-MB-435, 48 h, read-out: GI
Summary of the method: as §1

Row | SMILES | inhibition of growth at 10 µM [%]
3 | Cc1csc(NC(=O)C(C)N2CCN(C)CC2)n1 (stereo unspecified) | 11.2

System: KM12
Assay: Growth inhibition of human KM12 cells at 10 uM after 48 hrs by coulter counter analysis
Assay type: functional
Details: KM12, 48 h, read-out: GI
Summary of the method: as §1

Row | SMILES | inhibition of growth at 10 µM [%]
4 | Cc1csc(NC(=O)C(C)N2CCN(C)CC2)n1 (stereo unspecified) | < 10

System: SN12C
Assay: Growth inhibition of human SN12C cells at 10 uM after 48 hrs by coulter counter analysis
Assay type: functional
Details: read-out: GI
Summary of the method: as §1

Row | SMILES | inhibition of growth at 10 µM [%]
5 | Cc1csc(NC(=O)C(C)N2CCN(C)CC2)n1 (stereo unspecified) | 11.5

System: HCT-15
Assay: Growth inhibition of human HCT15 cells at 10 uM after 48 hrs by coulter counter analysis
Assay type: functional
Details: HCT-15, 48 h, read-out: GI
Summary of the method: as §1

Row | SMILES | inhibition of growth at 10 µM [%]
6 | Cc1csc(NC(=O)C(C)N2CCN(C)CC2)n1 (stereo unspecified) | 25.5

System: M14
Assay: Growth inhibition of human M14 cells at 10 uM after 48 hrs by coulter counter analysis
Assay type: functional
Details: M14, 48 h, read-out: GI
Summary of the method: as §1

Row | SMILES | inhibition of growth at 10 µM [%]
7 | Cc1csc(NC(=O)C(C)N2CCN(C)CC2)n1 (stereo unspecified) | 25.5

System: Malme-3M
Assay: Growth inhibition of human MALME-3M cells at 10 uM after 48 hrs by coulter counter analysis
Assay type: functional
Details: read-out: GI
Summary of the method: as §1

Row | SMILES | inhibition of growth at 10 µM [%]
8 | Cc1csc(NC(=O)C(C)N2CCN(C)CC2)n1 (stereo unspecified) | 17.6

System: OVCAR-8
Assay: Growth inhibition of human OVCAR8 cells at 10 uM after 48 hrs by coulter counter analysis
Assay type: functional
Details: OVCAR-8, 48 h, read-out: GI
Summary of the method: as §1

Row | SMILES | inhibition of growth at 10 µM [%]
9 | Cc1csc(NC(=O)C(C)N2CCN(C)CC2)n1 (stereo unspecified) | < 10

System: NCI-H226
Assay: Growth inhibition of human NCI-H226 cells at 10 uM after 48 hrs by coulter counter analysis
Assay type: functional
Details: NCI-H226, 48 h, read-out: GI
Summary of the method: as §1

Row | SMILES | inhibition of growth at 10 µM [%]
10 | Cc1csc(NC(=O)C(C)N2CCN(C)CC2)n1 (stereo unspecified) | < 10

System: HOP-92
Assay: Growth inhibition of human HOP92 cells at 10 uM after 48 hrs by coulter counter analysis
Assay type: functional
Details: HOP-92, 48 h, read-out: GI
Summary of the method: as §1

Row | SMILES | inhibition of growth at 10 µM [%]
11 | Cc1csc(NC(=O)C(C)N2CCN(C)CC2)n1 (stereo unspecified) | < 10

System: MCF7
Assay: Growth inhibition of human MCF7 cells at 10 uM after 48 hrs by coulter counter analysis
Assay type: functional
Details: MCF7, 48 h, read-out: GI
Summary of the method: as §1

Row | SMILES | inhibition of growth at 10 µM [%]
12 | Cc1csc(NC(=O)C(C)N2CCN(C)CC2)n1 (stereo unspecified) | 35.6

System: RPMI-8226
Assay: Growth inhibition of human RPMI8226 cells at 10 uM after 48 hrs by coulter counter analysis
Assay type: functional
Details: RPMI-8226, 48 h, read-out: GI
Summary of the method: as §1

Row | SMILES | inhibition of growth at 10 µM [%]
13 | Cc1csc(NC(=O)C(C)N2CCN(C)CC2)n1 (stereo unspecified) | < 10

System: SF-268
Assay: Growth inhibition of human SF268 cells at 10 uM after 48 hrs by coulter counter analysis
Assay type: functional
Details: SF-268, 48 h, read-out: GI
Summary of the method: as §1

Row | SMILES | inhibition of growth at 10 µM [%]
14 | Cc1csc(NC(=O)C(C)N2CCN(C)CC2)n1 (stereo unspecified) | < 10

System: UO-31
Assay: Growth inhibition of human UO31 cells at 10 uM after 48 hrs by coulter counter analysis
Assay type: functional
Details: UO-31, 48 h, read-out: GI
Summary of the method: (§2)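 Single-dose screen in the NCI 60 cell line panel. Cells grown in RPMI 1640 with 10% FBS. Compounds dissolved in DMSO and diluted in phosphate buffered saline, final DMSO under 1%. Duplicate wells seeded from culture at 6 × 10⁴ cells/ml. Incubated 48 h at 37 °C, humidified, 5% CO2. Cells diluted tenfold in saline and Coulter-counted. Percent growth inhibition computed against PBS/DMSO controls.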

Row | SMILES | inhibition of growth at 10 µM [%]
15 | Cc1csc(NC(=O)C(C)N2CCN(C)CC2)n1 (stereo unspecified) | < 10

System: UACC-62
Assay: Growth inhibition of human UACC62 cells at 10 uM after 48 hrs by coulter counter analysis
Assay type: functional
Details: UACC-62, 48 h, read-out: GI
Summary of the method: as §2

Row | SMILES | inhibition of growth at 10 µM [%]
16 | Cc1csc(NC(=O)C(C)N2CCN(C)CC2)n1 (stereo unspecified) | 24

System: NCI-H522
Assay: Growth inhibition of human NCI-H522 cells at 10 uM after 48 hrs by coulter counter analysis
Assay type: functional
Details: NCI-H522, 48 h, read-out: GI
Summary of the method: as §1

Row | SMILES | inhibition of growth at 10 µM [%]
17 | Cc1csc(NC(=O)C(C)N2CCN(C)CC2)n1 (stereo unspecified) | 66.3

System: IGROV-1
Assay: Growth inhibition of human IGROV1 cells at 10 uM after 48 hrs by coulter counter analysis
Assay type: functional
Details: IGROV-1, 48 h, read-out: GI
Summary of the method: as §1

Row | SMILES | inhibition of growth at 10 µM [%]
18 | Cc1csc(NC(=O)C(C)N2CCN(C)CC2)n1 (stereo unspecified) | < 10

System: SW-620
Assay: Growth inhibition of human SW620 cells at 10 uM after 48 hrs by coulter counter analysis
Assay type: functional
Details: SW-620, 48 h, read-out: GI
Summary of the method: as §2

Row | SMILES | inhibition of growth at 10 µM [%]
19 | Cc1csc(NC(=O)C(C)N2CCN(C)CC2)n1 (stereo unspecified) | < 10

System: SK-MEL-5
Assay: Growth inhibition of human SK-MEL-5 cells at 10 uM after 48 hrs by coulter counter analysis
Assay type: functional
Details: SK-MEL-5, 48 h, read-out: GI
Summary of the method: as §1

Row | SMILES | inhibition of growth at 10 µM [%]
20 | Cc1csc(NC(=O)C(C)N2CCN(C)CC2)n1 (stereo unspecified) | 11.3

System: SR
Assay: Growth inhibition of human SR cells at 10 uM after 48 hrs by coulter counter analysis
Assay type: functional
Details: read-out: GI
Summary of the method: as §2

Row | SMILES | inhibition of growth at 10 µM [%]
21 | Cc1csc(NC(=O)C(C)N2CCN(C)CC2)n1 (stereo unspecified) | < 10

System: LOX IMVI
Assay: Growth inhibition of human LOXIMVI cells at 10 uM after 48 hrs by coulter counter analysis
Assay type: functional
Details: read-out: GI
Summary of the method: as §1

Row | SMILES | inhibition of growth at 10 µM [%]
22 | Cc1csc(NC(=O)C(C)N2CCN(C)CC2)n1 (stereo unspecified) | 46.4

System: COLO 205
Assay: Growth inhibition of human COLO205 cells at 10 uM after 48 hrs by coulter counter analysis
Assay type: functional
Details: COLO 205, 48 h, read-out: GI
Summary of the method: as §1

Row | SMILES | inhibition of growth at 10 µM [%]
23 | Cc1csc(NC(=O)C(C)N2CCN(C)CC2)n1 (stereo unspecified) | < 10

System: ACHN
Assay: Growth inhibition of human ACHN cells at 10 uM after 48 hrs by coulter counter analysis
Assay type: functional
Details: read-out: GI
Summary of the method: as §1

Row | SMILES | inhibition of growth at 10 µM [%]
24 | Cc1csc(NC(=O)C(C)N2CCN(C)CC2)n1 (stereo unspecified) | < 10

System: NCI-H322M
Assay: Growth inhibition of human NCI-H322M cells at 10 uM after 48 hrs by coulter counter analysis
Assay type: functional
Details: read-out: GI
Summary of the method: as §1

Row | SMILES | inhibition of growth at 10 µM [%]
25 | Cc1csc(NC(=O)C(C)N2CCN(C)CC2)n1 (stereo unspecified) | < 10

System: not listed separately
Assay: Growth inhibition of human Hs 578T cells at 10 uM after 48 hrs by coulter counter analysis
Assay type: functional
Details: read-out: GI
Summary of the method: as §1

Row | SMILES | inhibition of growth at 10 µM [%]
26 | Cc1csc(NC(=O)C(C)N2CCN(C)CC2)n1 (stereo unspecified) | < 10

System: MDA-MB-468
Assay: Growth inhibition of human MDA-MB-468 cells at 10 uM after 48 hrs by coulter counter analysis
Assay type: functional
Details: MDA-MB-468, 48 h, read-out: GI
Summary of the method: as §1

Row | SMILES | inhibition of growth at 10 µM [%]
27 | Cc1csc(NC(=O)C(C)N2CCN(C)CC2)n1 (stereo unspecified) | 11.1

System: SF-295
Assay: Growth inhibition of human SF295 cells at 10 uM after 48 hrs by coulter counter analysis
Assay type: functional
Details: SF-295, 48 h, read-out: GI
Summary of the method: as §1

Row | SMILES | inhibition of growth at 10 µM [%]
28 | Cc1csc(NC(=O)C(C)N2CCN(C)CC2)n1 (stereo unspecified) | < 10

System: T47D
Assay: Growth inhibition of human T47D cells at 10 uM after 48 hrs by coulter counter analysis
Assay type: functional
Details: read-out: GI
Summary of the method: as §2

Row | SMILES | inhibition of growth at 10 µM [%]
29 | Cc1csc(NC(=O)C(C)N2CCN(C)CC2)n1 (stereo unspecified) | < 10

System: OVCAR-4
Assay: Growth inhibition of human OVCAR4 cells at 10 uM after 48 hrs by coulter counter analysis
Assay type: functional
Details: OVCAR-4, 48 h, read-out: GI
Summary of the method: as §1

Row | SMILES | inhibition of growth at 10 µM [%]
30 | Cc1csc(NC(=O)C(C)N2CCN(C)CC2)n1 (stereo unspecified) | 16.2

System: OVCAR-5
Assay: Growth inhibition of human OVCAR5 cells at 10 uM after 48 hrs by coulter counter analysis
Assay type: functional
Details: OVCAR-5, 48 h, read-out: GI
Summary of the method: as §1

Row | SMILES | inhibition of growth at 10 µM [%]
31 | Cc1csc(NC(=O)C(C)N2CCN(C)CC2)n1 (stereo unspecified) | < 10

System: BT-549
Assay: Growth inhibition of human BT549 cells at 10 uM after 48 hrs by coulter counter analysis
Assay type: functional
Details: BT-549, 48 h, read-out: GI
Summary of the method: as §1

Row | SMILES | inhibition of growth at 10 µM [%]
32 | Cc1csc(NC(=O)C(C)N2CCN(C)CC2)n1 (stereo unspecified) | 13.3

System: SK-MEL-2
Assay: Growth inhibition of human SK-MEL-2 cells at 10 uM after 48 hrs by coulter counter analysis
Assay type: functional
Details: SK-MEL-2, 48 h, read-out: GI
Summary of the method: as §1

Row | SMILES | inhibition of growth at 10 µM [%]
33 | Cc1csc(NC(=O)C(C)N2CCN(C)CC2)n1 (stereo unspecified) | < 10

System: OVCAR-3
Assay: Growth inhibition of human OVCAR3 cells at 10 uM after 48 hrs by coulter counter analysis
Assay type: functional
Details: OVCAR-3, 48 h, read-out: GI
Summary of the method: as §1

Row | SMILES | inhibition of growth at 10 µM [%]
34 | Cc1csc(NC(=O)C(C)N2CCN(C)CC2)n1 (stereo unspecified) | < 10

System: MDA-MB-231
Assay: Growth inhibition of human MDA-MB-231 cells at 10 uM after 48 hrs by coulter counter analysis
Assay type: functional
Details: MDA-MB-231, 48 h, read-out: GI
Summary of the method: as §1

Row | SMILES | inhibition of growth at 10 µM [%]
35 | Cc1csc(NC(=O)C(C)N2CCN(C)CC2)n1 (stereo unspecified) | 13.3

System: SF-539
Assay: Growth inhibition of human SF539 cells at 10 uM after 48 hrs by coulter counter analysis
Assay type: functional
Details: SF-539, 48 h, read-out: GI
Summary of the method: as §1

Row | SMILES | inhibition of growth at 10 µM [%]
36 | Cc1csc(NC(=O)C(C)N2CCN(C)CC2)n1 (stereo unspecified) | < 10
